Screens (PubChem BioAssay)
CRFR2-BP antag: CRF-BP/CRF-R2 complex antagonism; HEK293 CRF-R2/CRF-BP, CRF-induced calcium fluorescence; inhibition, % at 11.8 µM; 0.59% of 350,000 active; AID 588475;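 active = inhibition of the ligand-induced calcium signal above about 50% at the single tested concentration, limit read from the data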
S100A4 MyoIIA: S100A4-myosin IIA interaction inhibition; P26447; 0.14% of 360,000 active; AID 652163; inhibition, % at 10.7 µM; S100A4/TAMRA-MyoIIA peptide fluorescence polarization;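 active = mean inhibition of at least 70% across replicates, with every replicate also reaching that level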
Target sequence (P26447 whole entry, looked up): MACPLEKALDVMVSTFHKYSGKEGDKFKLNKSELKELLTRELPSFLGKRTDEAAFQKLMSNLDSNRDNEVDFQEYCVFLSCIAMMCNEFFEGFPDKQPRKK
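Test system – S100A4 monomer (human) · Compound – single-point compound testing · Schedule – 5 min incubation before reading · Probe or stimulus – TAMRA-labelled myosin IIA heavy-chain peptide probe, 5 nM · Benchmarks – neutral control DMSO, positive control TFP · Medium – Calcium-containing HEPES buffer, pH 7.2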
PKA-R1A act: activates the PKA-R1A holoenzyme complex. activation, % at 11.4 µM. PKA-R1A dissociation, Cy5-IP20 fluorescence polarization; scaled: DMSO 0%, 113 µM cGMP 100%. P00514+P68181. AID 504707. 0.083% of 340,000 active;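 active = percent activation above the mean of all tested compounds plus 3 SD, cut at about 19% in these data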;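 note: higher means more PKAc released from R1A so a rise in polarization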
SIRT5 block: blocks human SIRT5 desuccinylation of peptide | inhibition, % at 15 µM | Q9NXA8 | Purified SirT5, succinyl-peptide AMC, trypsin-coupled fluorescence | 1.1% of 330,000 active; in the data active = inhibition above about 15%
PKA-R2B activ: activates the human PKA-R2B holoenzyme complex; P22694+P31323; PKA-R2B holoenzyme dissociation, Cy5-IP20 fluorescence polarization; R2B truncated from residue 108, S112A mutant; 0% DMSO only, 100% 113 µM cGMP; activation, % at 11.4 µM; 0.079% of 340,000 active;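 active = activation above a cutoff set at the mean over all compounds plus 3 SD, cut at about 18% in these data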;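 note: higher means more holoenzyme dissociation and a rise in polarization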
Target sequence (P31323 whole entry, looked up, other chains not shown, the tested form may be a part): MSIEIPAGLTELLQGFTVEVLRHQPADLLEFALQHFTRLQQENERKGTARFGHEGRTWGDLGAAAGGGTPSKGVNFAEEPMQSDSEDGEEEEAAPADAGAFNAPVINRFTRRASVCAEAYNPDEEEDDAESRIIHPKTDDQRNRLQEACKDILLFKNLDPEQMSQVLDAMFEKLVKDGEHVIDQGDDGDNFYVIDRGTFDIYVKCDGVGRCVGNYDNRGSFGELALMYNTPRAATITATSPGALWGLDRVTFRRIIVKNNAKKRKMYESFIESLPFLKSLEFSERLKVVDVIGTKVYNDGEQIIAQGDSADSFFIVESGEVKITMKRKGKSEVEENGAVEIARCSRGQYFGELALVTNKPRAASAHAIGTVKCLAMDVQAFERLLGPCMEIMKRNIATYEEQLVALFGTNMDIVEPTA
Numbers without * were called inactive; nt = no result shown; + = active, no number; ! = not active in a repeat. Rows were chosen to be rich in hits. Some 1.5% of all compounds tested hit in one or more screens of this group.

SMILES	CRFR2-BP antag	S100A4 MyoIIA	PKA-R1A act	SIRT5 block	PKA-R2B activ
O=C(C[C@@H]1C[C@H]2c3cc(NC(=O)C4CCC4)ccc3O[C@H]2[C@H](CO)O1)NCc1ccc(-c2ccccc2)cc1	nt	-4.2	nt	25.0*	nt
O=C(C[C@H]1C=C[C@H](NC(=O)CN2CCOCC2)[C@H](CO)O1)NCc1cccc(F)c1	nt	18.1	nt	-0.1	nt
CN1C(=O)NC(c2ccccc2[N+](=O)[O-])C2=C1CC(C)(C)CC2=O (stereo not drawn)	-6.6	-3.3	2.0	-0.2	-3.0
O=C1C(N2CCOCC2)=Cc2cccc3cccc1c23	-13.5	90.1*	-1.5	nt	-7.8
CC(NC(=O)CC(c1ccccc1)c1cc(Cl)ccc1O)c1ccccc1 (stereo not drawn)	52.5*	1.8	0.2	-0.9	-14.1
O=C(CNC(=O)c1cccc(F)c1)OCC(=O)N1CCN(C(=O)c2ccco2)CC1	-1.7	2.4	13.2	29.0*	2.5
COc1cc(C)c(NC(=O)c2cc(C3CC3)nc3c2cnn3C(C)C)cc1OC	3.4	-1.3	-1.5	0.0	-6.1
CCCC(=O)NC(c1cccs1)c1cc([N+](=O)[O-])c2cccnc2c1O (stereo not drawn)	12.4	1.2	-4.0	-2.8	-21.3
O=C(C1CCC1)N1CC[C@H]2[C@H](CO)Nc3ccc(C#Cc4cccc(F)c4)cc3[C@H]21	nt	-24.4	nt	20.5*	nt
CCC(=O)N1CC(=O)N2[C@H](CO)[C@@H](c3ccc(C#CCC(C)C)cc3)[C@H]2C1	nt	1.3	nt	-4.5	nt
O=C(CN1CCN(S(=O)(=O)c2ccc3ccccc3c2)CC1)Nc1ccc(N2CCOCC2)cc1	-3.0	-1.5	1.4	-0.3	2.6
NS(=O)(=O)c1ccc(CCNC(=O)c2ccc(C#CC3(O)CCCCC3)cc2)cc1	-13.2	4.7	-7.0	111.5*	-7.3
C[C@@H]1CCCCO[C@H](CN(C)Cc2ccccc2)[C@H](C)CN([C@H](C)CO)C(=O)c2cc(NC(=O)NC3CCCCC3)ccc2O1	nt	5.2	nt	4.5	nt
Cc1noc(C)c1S(=O)(=O)Nc1ccc2c(c1)C(=O)N([C@@H](C)CO)C[C@H](C)[C@@H](CN(C)Cc1ccc(C(F)(F)F)cc1)OCCCC[C@H](C)O2	-23.7	1.3	-15.2	24.3*!	-6.6
CCC(=O)Nc1ccc2c(c1)C(=O)N(C)C[C@H](OC)[C@H](C)CN(CC1CCCCC1)[C@H](C)CO2	nt	44.9	nt	7.3	nt
C[C@@H]1CCCCO[C@@H](CN(C)Cc2ccc(C(F)(F)F)cc2)[C@H](C)CN([C@H](C)CO)C(=O)c2cc(NC(=O)Nc3ccc4c(c3)OCO4)ccc2O1	nt	1.9	nt	5.4	nt
COc1ccc(NC(=O)CSc2nnc3ccc(-c4cccnc4)nn23)cc1OC	2.9	-1.4	-3.2	16.9*	-10.1
O=C(C[C@@H]1C[C@@H]2c3cc(NC(=O)Nc4ccccc4F)ccc3O[C@@H]2[C@@H](CO)O1)NC1CCCCC1	nt	-4.1	nt	nt	nt
CC(C)NC(=O)N(C)C[C@H]1Oc2ncc(C#CCc3ccccc3)cc2C(=O)N([C@@H](C)CO)C[C@@H]1C	nt	1.4	nt	16.3*	nt
CC1(C)Cc2c(sc3c2c(=O)n(Cc2ccccc2)c2nncn32)CO1	5.7	nt	-2.8	nt	2.6
CCCN1CCCCC(NC(=O)c2c(F)cccc2F)C1=O (stereo not drawn)	nt	107.4*	nt	nt	nt
CO[C@@H]1CN(C)C(=O)c2cc(NS(=O)(=O)c3cccc(C)c3)ccc2OC[C@@H](C)NC[C@H]1C	nt	8.4	nt	3.7	nt
C[C@@H]1CN([C@@H](C)CO)C(=O)c2cc(NS(=O)(=O)c3cccs3)ccc2O[C@H]1CN(C)S(=O)(=O)c1ccc(Cl)cc1	nt	0.0	nt	1.4	nt
COc1ccc2c3c([nH]c2c1)[C@H](CO)N(C(=O)NC1CCCC1)CC31CN(S(C)(=O)=O)C1	nt	-7.8	nt	nt	nt
Cc1noc(C)c1NC(=O)Nc1ccc2c(c1)C(=O)N([C@H](C)CO)C[C@@H](C)[C@H](CN(C)C(=O)Nc1cccc3ccccc13)O2	nt	6.4	nt	6.5	nt
SMILES	CRFR2-BP antag	S100A4 MyoIIA	PKA-R1A act	SIRT5 block	PKA-R2B activ
Cc1[nH][nH]c(=O)c1C(c1cc([N+](=O)[O-])ccc1O)c1c(C)[nH][nH]c1=O	-12.8	-8.1	0.4	26.4*	2.5
COc1ccc(S(=O)(=O)N(C)C[C@H]2Oc3ccc(NC(=O)CCCN(C)C)cc3CC(=O)N([C@H](C)CO)C[C@@H]2C)cc1	nt	-4.7	nt	-2.5	nt
Cc1noc(C)c1NC(=O)N[C@H]1C=C[C@@H](CC(=O)N2CCN(C)CC2)O[C@@H]1CO	nt	11.3	nt	-1.3	nt
Cc1ccc(S(=O)(=O)N[C@@H]2CC[C@@H](CCNC(=O)Nc3ccc(Cl)cc3)O[C@H]2CO)cc1	nt	22.5	nt	-6.7	nt
COc1ccc(CN(C(=O)Cn2nnc(-c3ccc(C)o3)n2)C(C(=O)NCC2CCCO2)c2ccco2)cc1 (stereo not drawn)	-6.3	-1.2	3.5	112.2*	-3.2
O=C(C[C@H]1CC[C@H]2[C@@H](COC[C@@H](O)CN2C(=O)c2ccncc2)O1)Nc1ccc(-c2ccccc2)cc1	nt	-1.1	nt	26.9*	nt
CN1c2ccc(-c3ccccc3)cc2[C@@H]2[C@@H](CCN2C(=O)c2cccc(F)c2)[C@@H]1CO	nt	130.2*	nt	6.3	nt
CNC[C@H]1Oc2c(NC(=O)NC3CCCCC3)cccc2C(=O)N([C@H](C)CO)C[C@H]1C	nt	-9.7	nt	-0.4	nt
C[C@@H]1CN([C@@H](C)CO)C(=O)c2cc(NS(=O)(=O)c3ccc(Cl)cc3)ccc2O[C@@H](C)CCCCO[C@@H]1CN(C)Cc1ccc2c(c1)OCO2	nt	19.4	nt	16.0*	nt
CCCC#Cc1ccc([C@@H]2[C@@H](CO)N3CCCCN(Cc4cccnc4)C[C@@H]23)cc1	nt	1.1	nt	7.8	nt
Cc1cccc(C)c1NC(=S)Nc1ccc(F)cc1	60.0*	-2.5	0.9	-1.4	-2.5
COc1cccc(/C=C2\SC(=S)N(C(C(=O)O)c3ccccc3)C2=O)c1OC (stereo not drawn)	12.2	4.1	-6.5	5.0	-2.5
Cc1cc2ccccc2n1CCNC(=O)c1ccc(S(=O)(=O)N2CCCCC2)cc1	-50.4	123.6*	6.0	-6.8	0.8
O=C(COc1ccccc1)N1CCN(C(=O)c2ccc([N+](=O)[O-])cc2)CC1	11.2	-1.1	4.1	3.6	-2.6
Nc1ccc(S(=O)(=O)Nc2ccc(Cl)nn2)cc1	54.2*	21.7	3.9	11.3	-3.4
Cn1c(SCC(=O)O)nnc1-c1ccc(NC(=O)c2ccc(Cl)c(Cl)c2)cc1	1.5	4.4	1.6	16.4*	13.2
COc1ccc2cc3cc(C(=O)NCCCN4CCc5ccccc5C4)sc3nc2c1	6.8	-10.9	3.5	18.7*	2.5
C[C@H](CO)N1C[C@H](C)[C@H](CN(C)CC2CCCCC2)Oc2ccc(NC(=O)Nc3ccc4c(c3)OCO4)cc2CC1=O	nt	6.5	nt	0.9	nt
COc1ccc([Si](C)(C)[C@H]2[C@H](CCO)O[C@@]3(C(=O)N(Cc4ccccc4)c4ccc(N5CCC5=O)cc43)[C@@H]2C)cc1	nt	11.8	nt	17.3*	nt
COc1ccc(NC(=O)N(C)C[C@H]2Oc3c(NC(=O)NC4CCCCC4)cccc3C(=O)N([C@H](C)CO)C[C@H]2C)cc1	nt	88.3*	nt	2.0	nt
COc1ccc(NC(=O)C2=CC=CN3CCS(=O)(=O)N=C23)c(OC)c1	-14.5	-10.5	-5.9	27.5*	6.2
